Consider five compounds from ChEMBL document CHEMBL2429794, “Tuning the antibacterial activity of amphiphilic neamine derivatives and comparison to paromamine homologues” (J Med Chem, 2013).

Converted amounts (≈) assume the structure as drawn.

In assay [1] the test system is Staphylococcus aureus. Description: Antibacterial activity against Staphylococcus aureus expressing aminoglycoside-[…] after 24 hrs by geometric microdilution method. The class given is functional. In outline:
(§1)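 Broth cultures were incubated in plates at 37 °C, and growth was read as absorbance at 650 nm after 1, 4, 7 and 24 h. Ampicillin (16 mg/L) was the positive control and DMSO the negative control. Each MIC (μg/mL) is the average of at least three determinations.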

The test system of assay [2] is Pseudomonas aeruginosa. The experiment in a line: Antibacterial activity against Pseudomonas aeruginosa ATCC 27853 after 24 hrs by geometric microdilution method. Type of assay: functional. Conditions: ATCC 27853, 24 h.
Assay [3] relates to Escherichia coli. Description: microbe, parasite or virus in culture. Conditions: ATCC 25922, 24 h.
Assay [4] deals with Staphylococcus aureus. The experiment in a line: Antibacterial activity against vancomycin-resistant Staphylococcus aureus VRS2 after 24 hrs by geometric microdilution method. The class given is functional. Conditions: VRS2, 24 h. In outline:
as §1

Assay [5] concerns Pseudomonas aeruginosa. Description: Antibacterial activity against Pseudomonas aeruginosa PA22 (PT629) expressing MexXY after 24 hrs by geometric microdilution method. The class given is functional.
In assay [6] the test system is Staphylococcus aureus. Description: microbe, parasite or virus in culture. To be noted: ATCC 25923, 24 h.
The subject of another assay is Klebsiella pneumoniae. The experiment in a line: Antibacterial activity against Klebsiella pneumoniae ATCC 700603 after 24 hrs by geometric microdilution method. The class given is functional. Conditions: ATCC 700603, 24 h.
The subject of assay [7] is Staphylococcus aureus. The experiment in a line: Antibacterial activity against Staphylococcus aureus expressing aminoglycoside-6'-N-acetyltransferase/2''-O-phosphoryltransferase after 24 hrs by geometric microdilution method. The class given is functional. In outline:
as §1

The subject of assay [8] is Acinetobacter lwoffii. Description: Antibacterial activity against Acinetobacter lwoffii AI.88-483 expressing APH3'-6A after 24 hrs by geometric microdilution method. Type of assay: functional. Conditions: AI.88-483, 24 h.
Assay [9] deals with Escherichia coli. The experiment in a line: Antibacterial activity against Escherichia coli L58058.1 expressing ANT2''-1A after 24 hrs by geometric microdilution method. The class given is functional. To be noted: L58058.1, 24 h.
Assay [10] relates to Acinetobacter lwoffii. Description: Antibacterial activity against Acinetobacter lwoffii ATCC 17925 after 24 hrs by geometric microdilution method. To be noted: ATCC 17925, 24 h. Type of assay: functional.
Assay [11] concerns Staphylococcus aureus. The experiment in a line: Antibacterial activity against fluoroquinolone-resistant Staphylococcus aureus 1199B expressing NorA efflux pump after 24 hrs by geometric microdilution method. Type of assay: functional. Put shortly:
as §1

Assay [12] concerns Staphylococcus aureus. Description: Antibacterial activity against 14- and 15-membered macrolide-resistant Staphylococcus aureus expressing MsrA efflux pump after 24 hrs by geometric microdilution method. The class given is functional. In outline: as §1
The subject of assay [13] is Escherichia coli. The experiment in a line: Antibacterial activity against Escherichia coli PAZ505H8101 expressing AAC6'-1B after 24 hrs by geometric microdilution method. Type of assay: functional. To be noted: PAZ505H8101, 24 h.
Assay [14] has as its system Pseudomonas aeruginosa. The experiment in a line: Antibacterial activity against Pseudomonas aeruginosa F03 expressing AAC6'-2A after 24 hrs by geometric microdilution method. Type of assay: functional. Conditions: F03, 24 h.
In assay [15] the test system is Staphylococcus aureus. The experiment in a line: Antibacterial activity against Staphylococcus aureus expressing aminoglycoside-3'-O-phosphoryltransferase after 24 hrs by geometric microdilution method. The class given is functional. In outline: as §1
In assay [16] the test system is Staphylococcus aureus. Description: Antibacterial activity against healthcare-acquired methicillin-resistant Staphylococcus aureus ATCC 33592 after 24 hrs by geometric microdilution method. The class given is functional. To be noted: ATCC 33592, 24 h. In outline:
as §1

For `N[C@H]1[C@@H](O[C@H]2[C@H](O)[C@@H](OCc3ccc4ccccc4c3)[C@H](N)C[C@@H]2N)O[C@H](CO)[C@@H](O)[C@@H]1OCc1ccc2ccccc2c1`, the MIC in the assay on Staphylococcus aureus [1] stood at 16 µg/mL (≈ 26.5 µM); against Pseudomonas aeruginosa [2], 128 µg/mL (≈ 212 µM); in the assay on Escherichia coli [3], 128 µg/mL (≈ 212 µM); against Staphylococcus aureus [4], 16 µg/mL (≈ 26.5 µM); in the assay on Pseudomonas aeruginosa [5] it was 128 µg/mL (≈ 212 µM); in the assay on Staphylococcus aureus [6], 8 µg/mL (≈ 13.3 µM). In addition, the MIC is above 128 µg/mL against Klebsiella pneumoniae; 32 µg/mL (≈ 53 µM) with Staphylococcus aureus [7]; above 128 µg/mL in the assay on Acinetobacter lwoffii [8]; 64 µg/mL (≈ 106 µM) with Escherichia coli [9]; 64 µg/mL (≈ 106 µM) against Acinetobacter lwoffii [10]; 32 µg/mL (≈ 53 µM) in the assay with Staphylococcus aureus [11]. Moreover, the MIC against Staphylococcus aureus [12] was found to be 32 µg/mL (≈ 53 µM); against Escherichia coli [13], 64 µg/mL (≈ 106 µM); against Pseudomonas aeruginosa [14], 64 µg/mL (≈ 106 µM); against Staphylococcus aureus [15], 16 µg/mL (≈ 26.5 µM); against Staphylococcus aureus [16], 16 µg/mL (≈ 26.5 µM).
Consider `N[C@H]1[C@@H](O[C@H]2[C@H](O)[C@@H](OCc3cccc4ccccc34)[C@H](N)C[C@@H]2N)O[C@H](CO)[C@@H](OCc2cccc3ccccc23)[C@@H]1OCc1cccc2ccccc12`, for which the MIC in the assay with Staphylococcus aureus [1] is 16 µg/mL (≈ 21.5 µM); in the assay with Pseudomonas aeruginosa [2], 32 µg/mL (≈ 43 µM); with Escherichia coli [3], 16 µg/mL (≈ 21.5 µM); in the assay with Staphylococcus aureus [4], 32 µg/mL (≈ 43 µM); in the assay with Pseudomonas aeruginosa [5], 32 µg/mL (≈ 43 µM); with Staphylococcus aureus [6], 2 µg/mL (≈ 2.69 µM). For the same compound, the MIC turned out to be 128 µg/mL (≈ 172 µM) against Klebsiella pneumoniae; 8 µg/mL (≈ 10.8 µM) with Staphylococcus aureus [7]; 128 µg/mL (≈ 172 µM) against Acinetobacter lwoffii [8]; 16 µg/mL (≈ 21.5 µM) with Escherichia coli [9]; 1 µg/mL (≈ 1.34 µM) in the assay with Acinetobacter lwoffii [10]; 8 µg/mL (≈ 10.8 µM) against Staphylococcus aureus [11]. Besides, the MIC stood at 8 µg/mL (≈ 10.8 µM) against Staphylococcus aureus [12]; 16 µg/mL (≈ 21.5 µM) in the assay with Escherichia coli [13]; 32 µg/mL (≈ 43 µM) in the assay on Pseudomonas aeruginosa [14]; 4 µg/mL (≈ 5.38 µM) in the assay on Staphylococcus aureus [15]; 32 µg/mL (≈ 43 µM) in the assay on Staphylococcus aureus [16].
On to `N[C@H]1[C@@H](O[C@H]2[C@H](O)[C@@H](OCc3cccc4ccccc34)[C@H](N)C[C@@H]2N)O[C@H](CO)[C@@H](O)[C@@H]1OCc1cccc2ccccc12`, for which the MIC was 32 µg/mL (≈ 53 µM) against Staphylococcus aureus [1]; 64 µg/mL (≈ 106 µM) against Pseudomonas aeruginosa [2]; 128 µg/mL (≈ 212 µM) against Escherichia coli [3]; above 128 µg/mL with Pseudomonas aeruginosa [5]; 32 µg/mL (≈ 53 µM) against Staphylococcus aureus [6]; 128 µg/mL (≈ 212 µM) against Klebsiella pneumoniae. The MIC is 64 µg/mL (≈ 106 µM) against Staphylococcus aureus [7]; above 128 µg/mL against Acinetobacter lwoffii [8]; 128 µg/mL (≈ 212 µM) against Escherichia coli [9]; 128 µg/mL (≈ 212 µM) with Acinetobacter lwoffii [10]; 64 µg/mL (≈ 106 µM) in the assay on Staphylococcus aureus [11]; 64 µg/mL (≈ 106 µM) against Staphylococcus aureus [12]. Further, the MIC was 64 µg/mL (≈ 106 µM) against Escherichia coli [13], 128 µg/mL (≈ 212 µM) in the assay on Pseudomonas aeruginosa [14], 32 µg/mL (≈ 53 µM) against Staphylococcus aureus [15] and 32 µg/mL (≈ 53 µM) against Staphylococcus aureus [16].
Take `NC[C@H]1O[C@H](O[C@H]2[C@H](O)[C@@H](OCc3cccc4ccccc34)[C@H](N)C[C@@H]2N)[C@H](N)[C@@H](OCc2cccc3ccccc23)[C@@H]1OCc1cccc2ccccc12`: the MIC with Staphylococcus aureus [1] was determined as 4 µg/mL (≈ 5.38 µM); against Pseudomonas aeruginosa [2], 8 µg/mL (≈ 10.8 µM); in the assay on Escherichia coli [3], 8 µg/mL (≈ 10.8 µM); with Staphylococcus aureus [4], 16 µg/mL (≈ 21.5 µM); against Pseudomonas aeruginosa [5], 8 µg/mL (≈ 10.8 µM); in the assay with Staphylococcus aureus [6] it was 1 µg/mL (≈ 1.35 µM). The MIC with Klebsiella pneumoniae stood at 128 µg/mL (≈ 172 µM); in the assay with Staphylococcus aureus [7], 4 µg/mL (≈ 5.38 µM); against Acinetobacter lwoffii [8] it was 128 µg/mL (≈ 172 µM); with Escherichia coli [9], 16 µg/mL (≈ 21.5 µM); against Acinetobacter lwoffii [10], 2 µg/mL (≈ 2.69 µM); against Staphylococcus aureus [11], 4 µg/mL (≈ 5.38 µM). In addition, the MIC in the assay on Staphylococcus aureus [12] stood at 2 µg/mL (≈ 2.69 µM); against Escherichia coli [13], 2 µg/mL (≈ 2.69 µM); against Pseudomonas aeruginosa [14], 8 µg/mL (≈ 10.8 µM); against Staphylococcus aureus [15], 2 µg/mL (≈ 2.69 µM); in the assay on Staphylococcus aureus [16] it was 4 µg/mL (≈ 5.38 µM).
On to `NC[C@@H]1O[C@H](O[C@H]2[C@@H](O)[C@H](O[C@@H]3[C@@H](O)[C@H](N)C[C@H](N)[C@H]3O[C@H]3O[C@H](CN)[C@@H](O)[C@H](O)[C@H]3N)O[C@@H]2CO)[C@H](N)[C@@H](O)[C@@H]1O` [FRAMYCETIN], for which the MIC in the assay on Staphylococcus aureus [1] was 32 µg/mL (≈ 52.1 µM); in the assay on Pseudomonas aeruginosa [2], 64 µg/mL (≈ 104 µM); against Escherichia coli [3] it was 2 µg/mL (≈ 3.25 µM); against Staphylococcus aureus [4], 128 µg/mL (≈ 208 µM); in the assay on Pseudomonas aeruginosa [5] it was 32 µg/mL (≈ 52.1 µM); against Staphylococcus aureus [6], 2 µg/mL (≈ 3.25 µM). For the same compound, the MIC against Klebsiella pneumoniae was 16 µg/mL (≈ 26 µM); against Staphylococcus aureus [7], 1 µg/mL (≈ 1.63 µM); against Acinetobacter lwoffii [8], above 128 µg/mL; against Escherichia coli [9] it was 1 µg/mL (≈ 1.63 µM); in the assay with Acinetobacter lwoffii [10] it was 0.5 µg/mL (≈ 0.813 µM); against Staphylococcus aureus [11], 1 µg/mL (≈ 1.63 µM). Besides, the MIC in the assay on Staphylococcus aureus [12] was 2 µg/mL (≈ 3.25 µM); against Escherichia coli [13] it was 4 µg/mL (≈ 6.51 µM); in the assay with Pseudomonas aeruginosa [14], 128 µg/mL (≈ 208 µM); in the assay with Staphylococcus aureus [15], above 128 µg/mL; with Staphylococcus aureus [16], above 128 µg/mL.
